As usually defined, the logD is the decadic logarithm of the distribution of all forms, ionised or not, between an organic phase and buffer at a given pH.

The test system of data set [1] is Rattus norvegicus. Kind of data set: Efficiency of the chelator [(net iron excretion ) / (total iron binding capacity of chelator)] to induce iron clearance in rat at a peroral dose of 150 umol/kg. It counts as functional. The procedure, abridged: (§1)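 Male Sprague–Dawley rats (~400 g) had bile-duct cannulation under ip pentobarbital. Chelator in 40% Cremophor RH-40/water was given at 150 µmol/kg, po or sc. Bile was collected at 3-h intervals for 24 h and urine every 24 h; iron was measured in both. Net iron = treated minus control excretion, divided by the theoretical 2:1 ligand–iron binding capacity, as a percent.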

Data set [2] relates to Rattus norvegicus. Kind of data set: Efficiency of the chelator [(net iron excretion ) / (total iron binding capacity of chelator)] to induce iron clearance in rat at a subcutaneous dose of 150 uMol/kg. The class given is functional. Summed up: as §1
For data set [3], the system named is Rattus norvegicus. Kind of data set: Efficiency of the chelator [(net iron excretion ) / (total iron binding capacity of chelator)] to induce iron clearance in rat at a peroral dose of 150 uMol/kg. It counts as functional. Summed up:
as §1

For data set [4], the system named is Monkey. Kind of data set: Efficiency of the chelator [(net iron excretion ) / (total iron binding capacity of chelator)] to induce iron clearance in monkey at a peroral dose of 150 uMol/kg. It counts as functional, Cercopithecidae. The procedure, abridged: (§2)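 Capuchin (Cebus apella) monkeys were iron-loaded with 2–3 iron dextran iv infusions to about 500 mg Fe/kg, then rested at least 60 days. Chelator was given po in 40% Cremophor RH-40/water. Feces and urine were collected every 24 h, from 4 days pre-dose to 5 days post-dose, and iron was measured by flame AAS. Efficiency = (2-day post-dose iron − mean 4-day baseline) / theoretical output for a 2:1 ligand–iron complex, as a percent.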

Data set [5] can be described thus: Octanol-water apparent distribution coefficient measured in TRIS buffer at a pH 7.4. The class given is physicochemical. The procedure, abridged:
(§3)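 Shake-flask octanol/50 mM TRIS buffer pH 7.4 at 24 °C, with 3–5 min mixing and 1–24 h settling. Phase concentrations were read by UV spectrometry. Values are distribution coefficients uncorrected for partial ionization of the acids.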

The subject of data set [6] is Rattus norvegicus. Kind of data set: Chronic toxicity in rats administered by gavage at a dose of 384 [uMol/kg/day] X 10 days, measured as number of deaths. Activity value is 0/5 (All histopathologies normal; well tolerated for 10-day test period). The class given is organism-based. As to conditions: in vivo, po, 240 h.
Data set [7] is described as follows: log P value measured in TRIS buffer at a pH 7.4. It counts as physicochemical. Summed up: as §3
In data set [8] the test system is Monkey. Kind of data set: Efficiency of the chelator [(net iron excretion ) / (total iron binding capacity of chelator)] to induce iron clearance in monkey at a peroral dose of 75 umol/kg.
The test system of data set [9] is Rattus norvegicus. The experiment in a line: Chronic toxicity in 5 rats administered by gavage at a dose of 384 [uMol/kg/day] X 10 days, measured as number of deaths. Activity value is 0/5 (All histopathologies normal; well tolerated for 10-day test period). The class given is organism-based. The note with it: in vivo, po, 240 h.
Data set [10] relates to Monkey. Kind of data set: Efficiency of the chelator [(net iron excretion ) / (total iron binding capacity of chelator)] to induce iron clearance in monkey at a peroral dose of 300 uMol/kg. The class given is functional, Cercopithecidae. Summed up:
as §2

The subject of data set [11] is Rattus norvegicus. The experiment in a line: Chronic toxicity in 5 rats administered by gavage at a dose of 384 [uMol/kg/day] X 10 days, measured as number of deaths. Activity value is 5/5. It counts as organism-based. As to conditions: in vivo, po, 240 h.
The test system of data set [12] is Rattus norvegicus. Kind of data set: Chronic toxicity in 5 rats administered by gavage at a dose of 384 [uMol/kg/day] X 10 days, measured as number of deaths. Activity value is 5/5. The class given is organism-based. The note with it: in vivo, po, 240 h.

Structures are written as SMILES. Where only a bound is given, the exact number is not on record here.

Turning to `O=C(O)C1CN=C(c2ccccc2O)N1` (centres undefined), the Efficiency with Rattus norvegicus [1] and in the data set with Rattus norvegicus [2] was below 0.5% in each case.

On to `COc1cccc(C2=N[C@@H](C(=O)O)CS2)c1O`, for which the Efficiency with Rattus norvegicus [1] is reported as 0.9%; with Rattus norvegicus [2], 0.5%.

For `O=C(O)[C@H]1CSC(Cc2ccccc2O)=N1`, the Efficiency in the data set on Rattus norvegicus [1] and in the data set with Rattus norvegicus [2] was below 0.5% throughout.

In the data set on Rattus norvegicus [1], `O=C(O)C[C@H]1CSC(c2ccccc2O)=N1` registered an Efficiency below 0.5%.

`O=C(O)CC[C@H]1CSC(c2ccccc2O)=N1` had an Efficiency in the data set on Rattus norvegicus [1] below 0.5%.

With `O=C(O)c1ccc(C2=N[C@@H](C(=O)O)CS2)c(O)c1`, the Efficiency with Rattus norvegicus [1] and in the data set with Rattus norvegicus [2] was below 0.5% each time.

As for `O=C(O)[C@H]1CSC(c2cccc(O)c2O)=N1`, the Efficiency with Rattus norvegicus [3] and in the data set with Rattus norvegicus [2] was below 0.5% throughout.

`O=C(O)[C@H]1CSC(c2ccc(O)cc2O)=N1`: the Efficiency in the data set on Rattus norvegicus [3] came out at 2.4%; with Monkey [4] it was 4.2%. Further, the K app in data set [5] was 0.063. The No. of deaths entry in the data set on Rattus norvegicus [6] is listed as “well tolerated for 10-day test period”. In [7], the logD was -1.2.

Regarding `O=C(O)[C@@H]1CSC(c2nc3ccccc3cc2O)=N1`, the values for the Efficiency in the data set with Monkey [8] and in the data set with Rattus norvegicus [1] were below 0.5% and 12.3%, respectively.

Turning to `O=C(O)[C@H]1CSC(c2ncccc2O)=N1`, the Efficiency in the data set with Monkey [4] is listed as 4.8%; in the data set with Rattus norvegicus [1], 2.4%; with Monkey [10], 8%. The K app in [5] was 0.013. In the data set on Rattus norvegicus [9], the No. of deaths result was “well tolerated for 10-day test period”. This compound showed a logD in data set [7] of -1.87.

As for `O=C(O)[C@H]1CSC(c2nc3ccccc3cc2O)=N1`, the Efficiency with Monkey [4] is 3.5%; in the data set on Rattus norvegicus [1] it was 5.9%.

With `O=C(O)[C@H]1CSC(c2ccccc2O)=N1`, the K app in data set [5] is on record as 0.12. The No. of deaths entry with Rattus norvegicus [11] is “Number of deaths 5/5”. Besides, the Efficiency with Rattus norvegicus [1] worked out at 1.4%; in the data set on Monkey [10], 12.4%. In [7], this compound gave a log distribution coefficient (logD) of -0.93.

As for `Cc1ccc(O)c(C2=NC(C(=O)O)CC2)c1.Cl` (centres undefined), the Efficiency in the data set with Rattus norvegicus [1] and with Rattus norvegicus [2] was below 0.5% throughout.

Turning to `C[C@]1(C(=O)O)CSC(c2ncccc2O)=N1` [DESFERRITHIOCIN], the No. of deaths result in the data set on Rattus norvegicus [12] is “Number of deaths 5/5”. The Efficiency in the data set with Monkey [4] was 16.1%; with Rattus norvegicus [1], 5.5%. Also, in data set [5], the K app is listed as 0.017. This compound gave a log distribution coefficient (logD) in data set [7] of -1.77.

Source of the values: ChEMBL document CHEMBL1132205, “Desazadesmethyldesferrithiocin analogues as orally effective iron chelators” (J Med Chem, 1999).
